This note sets out measurements from PubChem BioAssay.

Active and inactive are the calls of the source.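 How the source made its calls, unless noted: active means viability at or under a set limit in both replicates, limit being median viability minus 3 SD (cut at about 48% in these data, passing the limit was not always enough); inconclusive means at or under the limit in just one replicate; inactive means at or above the limit in both replicates.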

Test [1] can be described thus: Her2 expression decrease, cell viability multiplex – SKBR3 breast tumor cells, AlphaScreen, ATP viability, primary screen (AID 461;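 active means Her2 level under about 52% in both replicate screens, with viability over 70% of control, limit read from the data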;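 on Her2 level: lower value means less Her2 protein in the cells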;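 on viability: percent of carrier control wells set as 100% viability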). The note with it: SKBR3 Her2 protein level, 18-24 h, measured here: SKBR3 viability, ATP luminescence, at 10 µM.
Test [2] addresses Receptor tyrosine-protein kinase erbB-2 (Homo sapiens) (UniProt P04626). The test is described as above. The note with it: 18-24 h, at 10 µM, stronger effect = lower value.
Test [3] is described as follows: reduced viability of SK-BR-3 breast cancer cells – cell-based, 24 h, human, pilot screen (AID 572;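 active means viability at or below 10% of carrier control in both of two separate runs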;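 further: compound exposure lasted between 18 and 24 h rather than exactly 24 h; 100% = carrier-treated control wells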). As to conditions: SK-BR-3 viability, CellTiter-Glo luminescence, at 10 µM, stronger effect = lower value. A general note: In ATP-based viability assays light output follows the ATP content of the culture.
Test [4] can be described thus: HUVEC growth inhibition – cell-based, human, primary screen (AID 575;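 active means viability at or below 30% in both replicate assays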;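 further: 100% = median of untreated cell wells with 0.1% DMSO on each plate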). As to conditions: HUVEC proliferation, CellTiter-Glo luminescence, 72 h; at 10 µM; stronger effect = lower value. In outline:
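Timing: 72 h treatment at 37 °C; material: HUVEC primary cells; technique: CellTiter-Glo luminescence measuring cellular ATP; controls: vehicle and MePR control wells; measure: percent of median DMSO-control luminescence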

Test [5] in a line: H69AR cell proliferation blockers – human, duplicate replicates, primary screen (AID 580).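 Further: 100% = mean luminescence of untreated wells and 0% = no signal.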 As to conditions: H69AR lung tumor cells viability, ATP luminescence, 72 h; at 10 µM; stronger effect = lower value.
The nature of test [6]: MRP1 drug-resistance reversers in H69AR cells – cell-based, doxorubicin co-treatment, pilot screen (AID 601;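 active means viability loss from added drug above about 55%, and viability with drug at most 40%, in both replicates, limit read from the data, passing the limit was not always enough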). As to conditions: CellTiter-Glo, 72 h, at 10 µM; for differential viability (reversal): stronger effect = higher value.
Test [7] can be described thus: yeast transport mutant growth inhibition pilot in 384-well plates, post-Golgi transport modulator project (AID 636; in the data active means inhibition above about 31%). The note with it: absorbance 615 nm, about 18 h, stronger effect = higher value.
Test [8] is described as follows: growth suppression of yeast trafficking mutant, preliminary HTS, modulators of trafficking downstream of Golgi apparatus project, 1536-format plate, OD 615 nm (AID 637; in the data active means inhibition above about 30%). As to conditions: yeast transport mutant growth, absorbance 615 nm, 18 h; stronger effect = higher value.
Where [9] appears, read: H69AR cells + 2 uM doxorubicin, measured here: viability with 2 uM doxorubicin, stronger effect = lower value.
The mark [10] stands for this setting: H69AR cells, compound alone cytotoxicity.

Receptor tyrosine-protein kinase erbB-2 (Homo sapiens), sequence (P04626 whole entry, looked up): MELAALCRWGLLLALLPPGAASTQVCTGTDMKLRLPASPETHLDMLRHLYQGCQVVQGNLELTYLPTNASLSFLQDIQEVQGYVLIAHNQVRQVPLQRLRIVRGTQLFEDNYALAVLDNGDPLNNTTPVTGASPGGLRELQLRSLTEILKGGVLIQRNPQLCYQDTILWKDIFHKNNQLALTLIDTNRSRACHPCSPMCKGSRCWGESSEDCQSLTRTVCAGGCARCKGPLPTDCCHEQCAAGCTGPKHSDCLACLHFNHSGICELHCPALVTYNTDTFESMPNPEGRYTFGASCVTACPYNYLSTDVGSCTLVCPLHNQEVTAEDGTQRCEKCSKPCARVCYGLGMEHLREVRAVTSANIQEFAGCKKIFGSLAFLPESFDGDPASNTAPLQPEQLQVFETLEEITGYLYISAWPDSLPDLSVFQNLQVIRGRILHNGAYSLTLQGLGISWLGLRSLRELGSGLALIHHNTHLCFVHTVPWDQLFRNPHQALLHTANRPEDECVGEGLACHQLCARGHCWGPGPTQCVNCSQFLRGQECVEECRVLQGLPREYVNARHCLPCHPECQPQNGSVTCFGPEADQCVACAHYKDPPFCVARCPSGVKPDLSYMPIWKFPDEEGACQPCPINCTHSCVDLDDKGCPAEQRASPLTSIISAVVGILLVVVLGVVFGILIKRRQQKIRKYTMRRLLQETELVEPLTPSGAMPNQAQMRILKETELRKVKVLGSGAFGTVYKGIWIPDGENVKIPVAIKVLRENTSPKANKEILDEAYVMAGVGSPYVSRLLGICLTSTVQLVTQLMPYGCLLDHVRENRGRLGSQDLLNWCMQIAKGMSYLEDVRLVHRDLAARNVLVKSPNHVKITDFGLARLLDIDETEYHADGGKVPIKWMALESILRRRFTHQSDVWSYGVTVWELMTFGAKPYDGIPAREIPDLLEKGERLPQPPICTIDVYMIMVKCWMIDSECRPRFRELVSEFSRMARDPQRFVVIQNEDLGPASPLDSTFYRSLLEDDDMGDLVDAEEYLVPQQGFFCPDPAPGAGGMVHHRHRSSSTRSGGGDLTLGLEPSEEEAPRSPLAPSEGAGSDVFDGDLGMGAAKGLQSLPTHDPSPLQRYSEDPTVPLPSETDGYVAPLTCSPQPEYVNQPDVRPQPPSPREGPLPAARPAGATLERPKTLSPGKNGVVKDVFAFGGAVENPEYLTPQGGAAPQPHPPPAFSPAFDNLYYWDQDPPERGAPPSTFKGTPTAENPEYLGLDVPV

The viability is a read-out of living cells in per cent, often relative to untreated cells. By inhibition is commonly meant the relative decrease from the control value, in per cent. For `CS(=O)(=O)N(CC(=O)O)c1cccc(Cl)c1`, the viability is 95% in test [1]; 95% (inactive) in test [3]; 115% (inactive) in test [4]; 95.7% (inactive) in test [5]; 96.6% in test [6] (setting [9]); 95.7% in test [6] (setting [10]). Besides, the Her2 level in test [2] was 120% (inactive). The differential viability (reversal) in test [6] (H69AR cells + 2 uM doxorubicin) was -0.88% (inactive). The inhibition in test [7] is 2.11% (inactive); in test [8] it was 2.95% (inactive).
For the compound `Cc1cc(Cl)c(S(=O)(=O)N2CCN(c3ccc(F)cc3)CC2)cc1OCC(N)=O`, the viability in test [1] is 82.5%; in test [3], 82.5% (inactive); in test [4], 97.1% (inactive); in test [5] it was 80.5% (inactive); in test [6] (setting [9]), 79.3%; in test [6] (setting [10]), 80.5%. For the same compound, the Her2 level in test [2] was 100% (inactive). For the same compound, the differential viability (reversal) in test [6] (H69AR cells + 2 uM doxorubicin) is 1.14% (inactive). Further, the inhibition in test [7] was -5.66% (inactive); in test [8], 8.85% (inactive).
As to `Cc1c(NC(=O)CN2c3cccc4cccc(c34)S2(=O)=O)c(=O)n(-c2ccccc2)n1C`, the viability in test [1] is 122%; in test [3] it was 122% (inactive); in test [4], 82.6% (inactive); in test [5], 102% (inactive); in test [6] (setting [9]) it was 82.5%; in test [6] (setting [10]), 102%. Further, the Her2 level in test [2] is 93% (inactive). Further, the differential viability (reversal) in test [6] (H69AR cells + 2 uM doxorubicin) was 19.1% (inactive). In addition, the figures for the inhibition in test [7] and in test [8] were -4.27% (inactive) and 7.9% (inactive), respectively.
As for `O=c1ccc(S(=O)(=O)N2CCC(Cc3ccccc3)CC2)c[nH]1`, the viability in test [1] was 86%; in test [3], 86% (inactive); in test [4], 111% (inactive); in test [5] it was 95.3% (inactive); in test [6] (setting [9]), 86.8%; in test [6] (setting [10]), 95.3%. Besides, the Her2 level in test [2] is 80.5% (inactive). Moreover, the differential viability (reversal) in test [6] (H69AR cells + 2 uM doxorubicin) is 8.51% (inactive). Besides, the inhibition was 0.13% (inactive) in test [7] and -4.33% (inactive) in test [8].
For the compound `COc1ccc(CCNC(=O)C2CC(=O)N(c3ccccc3)C2)cc1OC` (stereo not given), the viability is 124% in test [1]; 124% (inactive) in test [3]; 89.7% (inactive) in test [4]; 91.5% (inactive) in test [5]; 90% in test [6] (setting [9]); 91.5% in test [6] (setting [10]). Moreover, in test [2], the Her2 level was 99.5% (inactive). Besides, the differential viability (reversal) in test [6] (H69AR cells + 2 uM doxorubicin) is 1.51% (inactive). For the same compound, the inhibition is -2.47% (inactive) in test [7] and -1.8% (inactive) in test [8].
On to `O=C(NC1CCCCC1)c1ccc(S(=O)(=O)N2CCCCC2)cc1`, for which the viability in test [1] was 80.5%; in test [3], 80.5% (inactive); in test [4], 86% (inactive); in test [5], 74.9% (inactive); in test [6] (setting [9]), 105%; in test [6] (setting [10]) it was 74.9%. Moreover, in test [2], the Her2 level is 108% (inactive). Moreover, the differential viability (reversal) in test [6] (H69AR cells + 2 uM doxorubicin) was -29.9% (inactive). In addition, the inhibition in test [7] is 4.29% (inactive); in test [8], -11.4% (inactive).
In the case of `CC(C)OC(=O)c1cc(=O)[nH]c2ccccc12`, the viability in test [1] is 128%; in test [3], 128% (inactive); in test [4], 95.7% (inactive); in test [5], 102% (inactive); in test [6] (setting [9]), 80.7%; in test [6] (setting [10]), 102%. Moreover, the Her2 level in test [2] is 79% (inactive). Further, the differential viability (reversal) in test [6] (H69AR cells + 2 uM doxorubicin) was 21.9% (inactive). Further, the figures for the inhibition in test [7] and in test [8] were -2.47% (inactive) and -2.22% (inactive), respectively.
`Cc1noc(C)c1S(=O)(=O)N1CCC(C(=O)N2CCN(Cc3ccc4c(c3)OCO4)CC2)CC1`: the viability in test [1] was 94%; in test [3], 94% (inactive); in test [4], 99% (inactive); in test [5] it was 91.9% (inactive); in test [6] (setting [9]) it was 98.6%; in test [6] (setting [10]), 91.9%. Besides, the Her2 level in test [2] is 92.5% (inactive). In addition, the differential viability (reversal) in test [6] (H69AR cells + 2 uM doxorubicin) was -6.75% (inactive). The inhibition in test [7] is -1.45% (inactive); in test [8], -0.63% (inactive).
On to `O=C(COC(=O)c1cncc(Br)c1)NCCC1=CCCCC1`, for which the viability in test [1] was 93.5%; in test [3], 93.5% (inactive); in test [4] it was 101% (inactive); in test [5], 97.5% (inactive); in test [6] (setting [9]), 88.4%; in test [6] (setting [10]), 97.5%. Moreover, the Her2 level in test [2] was 93% (inactive). In addition, the differential viability (reversal) in test [6] (H69AR cells + 2 uM doxorubicin) is 9.04% (inactive). The inhibition in test [7] is -1.28% (inactive); in test [8], -1.33% (inactive).
Consider `N#Cc1c(/N=C/c2ccco2)sc2c1CCC2`, for which the viability in test [1] is 99%; in test [3] it was 99% (inactive); in test [4], 85.2% (inactive); in test [5], 85.7% (inactive); in test [6] (setting [9]), 87.1%; in test [6] (setting [10]) it was 85.7%. Further, the Her2 level in test [2] is 139% (inactive). In addition, the differential viability (reversal) in test [6] (H69AR cells + 2 uM doxorubicin) was -1.43% (inactive). The inhibition is -2.76% (inactive) in test [7] and 11.2% (inactive) in test [8].
For `N#Cc1ccccc1NC(=O)CSc1nnc(-c2ccccc2)n1-c1ccccc1`, the viability in test [1] is 81.5%; in test [3], 81.5% (inactive); in test [4], 102% (inactive); in test [5] it was 30.3% (active); in test [6] (setting [9]) it was 93.8%; in test [6] (setting [10]), 30.3%. In addition, in test [2], the Her2 level is 83% (inactive). For the same compound, the differential viability (reversal) in test [6] (H69AR cells + 2 uM doxorubicin) is -63.4% (inactive). In addition, the inhibition in test [7] is 1.49% (inactive); in test [8], -0.32% (inactive).
Regarding `COC(=O)c1c(O)ccc(Oc2ccccc2)c1C(=O)OC`, the viability in test [1] is 104%; in test [3], 104% (inactive); in test [4] it was 95.9% (inactive); in test [5], 85.3% (inactive); in test [6] (setting [9]), 86.4%; in test [6] (setting [10]), 85.3%. Besides, the Her2 level in test [2] is 119% (inactive). Further, in test [6] (H69AR cells + 2 uM doxorubicin), the differential viability (reversal) is -1.09% (inactive). In addition, the inhibition was -4.49% (inactive) in test [7] and -4.67% (inactive) in test [8].
With `Cc1sc(NC(=O)CSc2nnc(COc3ccccc3)n2C)c(C#N)c1C`, the viability is 83% in test [1]; 83% (inactive) in test [3]; 72.2% (inactive) in test [4]; 70.3% (inactive) in test [5]; 73.3% in test [6] (setting [9]); 70.3% in test [6] (setting [10]). In addition, the Her2 level in test [2] is 75.5% (inactive). Moreover, in test [6] (H69AR cells + 2 uM doxorubicin), the differential viability (reversal) is -3.05% (inactive). Besides, the inhibition is -1.3% (inactive) in test [7] and -7.3% (inactive) in test [8].
For `O=c1sc(Nc2ccccc2)nc2ccsc12`, the viability in test [1] was 96.5%; in test [3], 96.5% (inactive); in test [4], 60.4% (inactive); in test [5], 75.9% (inactive); in test [6] (setting [9]), 78%; in test [6] (setting [10]) it was 75.9%. In test [2], the Her2 level is 47% (active). Besides, in test [6] (H69AR cells + 2 uM doxorubicin), the differential viability (reversal) was -2.11% (inactive). The inhibition in test [7] was -8.16% (inactive); in test [8], -3% (inactive).
As to `CCCn1cnc2c(c1=O)c1nc3ccccc3nc1n2Cc1ccccc1OC`, the viability in test [1] was 99%; in test [3] it was 99% (inactive); in test [4] it was 91.9% (inactive); in test [5], 86.4% (inactive); in test [6] (setting [9]), 88.2%; in test [6] (setting [10]) it was 86.4%. For the same compound, in test [2], the Her2 level was 97% (inactive). The differential viability (reversal) in test [6] (H69AR cells + 2 uM doxorubicin) was -1.82% (inactive). Besides, the results for the inhibition in test [7] and in test [8] were -7.11% (inactive) and -2.22% (inactive), respectively.
With `COc1ccc(NC(=O)CSc2nnc(-c3ccccc3C)n2C)cc1`, the viability was 96.5% in test [1]; 96.5% (inactive) in test [3]; 113% (inactive) in test [4]; 100% (inactive) in test [5]; 86.4% in test [6] (setting [9]); 100% in test [6] (setting [10]). For the same compound, the Her2 level in test [2] is 108% (inactive). Besides, the differential viability (reversal) in test [6] (H69AR cells + 2 uM doxorubicin) is 13.8% (inactive). Besides, the inhibition is -4.55% (inactive) in test [7] and -5.17% (inactive) in test [8].
